Source: ChEMBL document CHEMBL1811902, “Thermodynamic and biological evaluation of a thrombin binding aptamer modified with several unlocked nucleic acid (UNA) monomers and a 2'-C-piperazino-UNA monomer” (Bioorg Med Chem, 2011)

Key:
[1] = Thermodynamic stability in pH 7.0 buffer containing 100 mM Kcl, 10 mM sodium cacodylate; format: physicochemical
Method in brief: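 UV melting at 295 nm over 5–95 °C at 0.2 °C/min. Samples annealed 5 min at 80 °C, then slowly cooled. Nine strand concentrations spanning 10^-5–10^-6 M, set from absorbance above 80 °C. Heating and cooling profiles recorded. Thermodynamic parameters from non-linear fitting of melting curves with a unimolecular transition model.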

Plasma [2] = assay: Anticoagulant activity in human plasma assessed as time required for clot formation at 0.33 mM at 37 degC; format: functional
Method in brief: (§1)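 Pooled citrate plasma from four healthy donors. Thrombin reagent pre-incubated with aptamer at 0.33 mM for 5 min, then mixed with an equal volume of plasma. Clotting time (thrombin time, seconds) read at 37 °C on an automated coagulation analyser. Antithrombin effect taken as the extra clotting time over a water-added reference.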

Prothrombin = Prothrombin (Homo sapiens, UniProt P00734); assay: Binding affinity to thrombin at 37 degC by isothermal titration calorimetry
Method in brief: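 ITC at 37 °C. One 0.2 µL pre-injection, discarded, then 19 × 2 µL injections. Heat of dilution from aptamer-into-buffer injections subtracted.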

Plasma [3] = assay: Anticoagulant activity in human plasma assessed as time required for clot formation in presence of compound minus time required for clot formation in absence of compound at 0.33 mM at 37 degC; format: functional; method in brief: as §1

Structure (SMILES)	Tm [1]	Kd (Prothrombin)	Time (Plasma [2])	Time (Plasma [3])
Cc1cn([C@H]2C[C@H](OP(N)(=O)OC[C@H]3O[C@@H](n4cnc5c(=O)[nH]c(N)nc54)C[C@@H]3OP(N)(=O)OC[C@H]3O[C@@H](n4cnc5c(=O)[nH]c(N)nc54)C[C@@H]3O)[C@@H](COP(N)(=O)OC[C@@H](COP(N)(=O)O[C@H]3C[C@H](n4cnc5c(=O)[nH]c(N)nc54)O[C@@H]3COP(N)(=O)O[C@H]3C[C@H](n4cnc5c(=O)[nH]c(N)nc54)O[C@@H]3COP(N)(=O)O[C@H]3C[C@H](n4cc(C)c(=O)[nH]c4=O)O[C@@H]3COP(N)(=O)O[C@H]3C[C@H](n4cnc5c(=O)[nH]c(N)nc54)O[C@@H]3COP(N)(=O)OC[C@@H](COP(N)(=O)O[C@H]3C[C@H](n4cnc5c(=O)[nH]c(N)nc54)O[C@@H]3COP(N)(=O)O[C@@H]3C[C@@H](COP(N)(=O)O[C@H]4C[C@H](n5cc(C)c(=O)[nH]c5=O)O[C@@H]4COP(N)(=O)O[C@H]4C[C@H](n5cc(C)c(=O)[nH]c5=O)O[C@@H]4COP(N)(=O)O[C@H]4C[C@H](n5cnc6c(=O)[nH]c(N)nc65)O[C@@H]4COP(N)(=O)O[C@H]4C[C@H](n5cnc6c(=O)[nH]c(N)nc65)O[C@@H]4COC(=O)CCCC[C@@H]4SC[C@@H]5NC(=O)N[C@@H]54)O[C@H]3n3cnc4c(=O)[nH]c(N)nc43)O[C@H](CO)n3ccc(=O)[nH]c3=O)O[C@H](CO)n3ccc(=O)[nH]c3=O)O2)c(=O)[nH]c1=O (stereo not given in full)	48.1 °C	300 nM	28.7 s	9.7 s
Cc1cn([C@H]2C[C@H](OP(N)(=O)OC[C@@H]3C[C@@H](OP(N)(=O)OC[C@H]4O[C@@H](n5cnc6c(=O)[nH]c(N)nc65)C[C@@H]4OP(N)(=O)OC[C@H](COP(N)(=O)OC[C@H]4O[C@@H](n5cnc6c(=O)[nH]c(N)nc65)C[C@@H]4OP(N)(=O)OC[C@H]4O[C@@H](n5cc(C)c(=O)[nH]c5=O)C[C@@H]4OP(N)(=O)OC[C@H]4O[C@@H](n5cnc6c(=O)[nH]c(N)nc65)C[C@@H]4OP(N)(=O)OC[C@H]4O[C@@H](n5cnc6c(=O)[nH]c(N)nc65)C[C@@H]4OP(N)(=O)OC[C@H]4O[C@@H](n5cc(C)c(=O)[nH]c5=O)C[C@@H]4OP(N)(=O)OC[C@H]4O[C@@H](n5cc(C)c(=O)[nH]c5=O)C[C@@H]4OP(N)(=O)OC[C@H]4O[C@@H](n5cnc6c(=O)[nH]c(N)nc65)C[C@@H]4OP(N)(=O)OC[C@H]4O[C@@H](n5cnc6c(=O)[nH]c(N)nc65)C[C@@H]4O)O[C@H](CO)n4ccc(=O)[nH]c4=O)[C@H](n4cnc5c(=O)[nH]c(N)nc54)O3)[C@@H](COP(N)(=O)OC[C@@H](COP(N)(=O)O[C@H]3C[C@H](n4cnc5c(=O)[nH]c(N)nc54)O[C@@H]3COP(N)(=O)O[C@H]3C[C@H](n4cnc5c(=O)[nH]c(N)nc54)O[C@@H]3COC(=O)CCCC[C@@H]3SC[C@@H]4NC(=O)N[C@@H]43)O[C@H](CO)n3ccc(=O)[nH]c3=O)O2)c(=O)[nH]c1=O (stereo not given in full)	50.1 °C	1300 nM	31.2 s	12.2 s
Cc1cn([C@H]2C[C@H](OP(N)(=O)OC[C@H]3O[C@@H](n4cnc5c(=O)[nH]c(N)nc54)C[C@@H]3OP(N)(=O)OC[C@H]3O[C@@H](n4cnc5c(=O)[nH]c(N)nc54)C[C@@H]3O)[C@@H](COP(N)(=O)O[C@H]3C[C@H](n4cc(C)c(=O)[nH]c4=O)O[C@@H]3COP(N)(=O)O[C@H]3C[C@H](n4cnc5c(=O)[nH]c(N)nc54)O[C@@H]3COP(N)(=O)O[C@H]3C[C@H](n4cnc5c(=O)[nH]c(N)nc54)O[C@@H]3COP(N)(=O)OC[C@@H](COP(N)(=O)OC[C@@H](COP(N)(=O)OC[C@@H](COP(N)(=O)O[C@H]3C[C@H](n4cnc5c(=O)[nH]c(N)nc54)O[C@@H]3COP(N)(=O)O[C@@H]3C[C@@H](COP(N)(=O)O[C@H]4C[C@H](n5cc(C)c(=O)[nH]c5=O)O[C@@H]4COP(N)(=O)O[C@H]4C[C@H](n5c(C)cc(=O)[nH]c5=O)O[C@@H]4COP(N)(=O)O[C@H]4C[C@H](n5cnc6c(=O)[nH]c(N)nc65)O[C@@H]4COP(N)(=O)O[C@H]4C[C@H](n5cnc6c(=O)[nH]c(N)nc65)O[C@@H]4COC(=O)CCCC[C@@H]4SC[C@@H]5NC(=O)N[C@@H]54)O[C@H]3n3cnc4c(=O)[nH]c(N)nc43)O[C@H](CO)n3ccc(=O)[nH]c3=O)O[C@H](CO)n3cnc4c(=O)[nH]c(N)nc43)O[C@H](CO)n3ccc(=O)[nH]c3=O)O2)c(=O)[nH]c1=O (stereo not given in full)	27 °C	1500 nM	20.5 s	1.5 s

Continued by falling Kd (Prothrombin), values first:

Tm [1]	Kd (Prothrombin)	Structure (SMILES)	Time (Plasma [2])	Time (Plasma [3])
44.8 °C	1000 nM	Cc1cn([C@H]2C[C@H](OP(N)(=O)OC[C@H]3O[C@@H](n4cnc5c(=O)[nH]c(N)nc54)C[C@@H]3OP(N)(=O)OC[C@H]3O[C@@H](n4cnc5c(=O)[nH]c(N)nc54)C[C@@H]3O)[C@@H](COP(N)(=O)OC[C@@H](COP(N)(=O)O[C@H]3C[C@H](n4cnc5c(=O)[nH]c(N)nc54)O[C@@H]3COP(N)(=O)O[C@H]3C[C@H](n4cnc5c(=O)[nH]c(N)nc54)O[C@@H]3COP(N)(=O)O[C@H]3C[C@H](n4cc(C)c(=O)[nH]c4=O)O[C@@H]3COP(N)(=O)O[C@H]3C[C@H](n4cnc5c(=O)[nH]c(N)nc54)O[C@@H]3COP(N)(=O)O[C@H]3C[C@H](n4c(C)cc(=O)[nH]c4=O)O[C@@H]3COP(N)(=O)O[C@H]3C[C@H](n4cnc5c(=O)[nH]c(N)nc54)O[C@@H]3COP(N)(=O)O[C@@H]3C[C@@H](COP(N)(=O)O[C@H]4C[C@H](n5cc(C)c(=O)[nH]c5=O)O[C@@H]4COP(N)(=O)O[C@H]4C[C@H](n5cc(C)c(=O)[nH]c5=O)O[C@@H]4COP(N)(=O)O[C@H]4C[C@H](n5cnc6c(=O)[nH]c(N)nc65)O[C@@H]4COP(N)(=O)O[C@H]4C[C@H](n5cnc6c(=O)[nH]c(N)nc65)O[C@@H]4COC(=O)CCCC[C@@H]4SC[C@@H]5NC(=O)N[C@@H]54)O[C@H]3n3cnc4c(=O)[nH]c(N)nc43)O[C@H](CN3CCNCC3)n3ccc(=O)[nH]c3=O)O2)c(=O)[nH]c1=O (stereo not given in full)	22.5 s	3.5 s
42.2 °C	47.6 nM	Cc1cn([C@H]2C[C@H](OP(N)(=O)OC[C@@H]3C[C@@H](OP(N)(=O)OC[C@H]4O[C@@H](n5cnc6c(=O)[nH]c(N)nc65)C[C@@H]4OP(N)(=O)OC[C@H]4O[C@@H](n5cc(C)c(=O)[nH]c5=O)C[C@@H]4OP(N)(=O)OC[C@H]4O[C@@H](n5cnc6c(=O)[nH]c(N)nc65)C[C@@H]4OP(N)(=O)OC[C@H]4O[C@@H](n5cc(C)c(=O)[nH]c5=O)C[C@@H]4OP(N)(=O)OC[C@H]4O[C@@H](n5cnc6c(=O)[nH]c(N)nc65)C[C@@H]4OP(N)(=O)OC[C@H]4O[C@@H](n5cnc6c(=O)[nH]c(N)nc65)C[C@@H]4OP(N)(=O)OC[C@H]4O[C@@H](n5cc(C)c(=O)[nH]c5=O)C[C@@H]4OP(N)(=O)OC[C@H]4O[C@@H](n5cc(C)c(=O)[nH]c5=O)C[C@@H]4OP(N)(=O)OC[C@H]4O[C@@H](n5cnc6c(=O)[nH]c(N)nc65)C[C@@H]4OP(N)(=O)OC[C@H]4O[C@@H](n5cnc6c(=O)[nH]c(N)nc65)C[C@@H]4O)[C@H](n4cnc5c(=O)[nH]c(N)nc54)O3)[C@@H](COP(N)(=O)O[C@H]3C[C@H](n4cc(C)c(=O)[nH]c4=O)O[C@@H]3COP(N)(=O)O[C@H]3C[C@H](n4cnc5c(=O)[nH]c(N)nc54)O[C@@H]3COP(N)(=O)O[C@H]3C[C@H](n4cnc5c(=O)[nH]c(N)nc54)O[C@@H]3COC(=O)CCCC[C@@H]3SC[C@@H]4NC(=O)N[C@@H]43)O2)c(=O)[nH]c1=O (stereo not given in full) [THROMBIN BINDING APTAMER]	32.6 s	13.6 s
